From ChEMBL document CHEMBL1133688, “Hunting the emesis and efficacy targets of PDE4 inhibitors: identification of the photoaffinity probe 8-(3-azidophenyl)-6- [(4-iodo-1H-1-imidazolyl)methyl]quinoline (APIIMQ)” (J Med Chem, 2000)
pIC50, pKi: −log10 of the molar value.

How the values were obtained:
[1] = biological target: 3',5'-cyclic-AMP phosphodiesterase 4A (Homo sapiens, UniProt P27815); experiment: Inhibition of recombinant human PDE4A expressed in Sf9 cells
Outline: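 Inhibition of the purified enzyme's catalytic activity (cAMP hydrolysis) was measured, and IC50 was derived.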

[2] = organism: Cavia porcellus; experiment: Bronchoconstriction effect in ovalbumin-induced guinea pig model; assay type: functional
[3] = organism: Homo sapiens; experiment: Inhibition of LPS-induced TNF-alpha secretion in human whole blood; assay type: functional

3',5'-cyclic-AMP phosphodiesterase 4A, sequence (P27815 whole entry): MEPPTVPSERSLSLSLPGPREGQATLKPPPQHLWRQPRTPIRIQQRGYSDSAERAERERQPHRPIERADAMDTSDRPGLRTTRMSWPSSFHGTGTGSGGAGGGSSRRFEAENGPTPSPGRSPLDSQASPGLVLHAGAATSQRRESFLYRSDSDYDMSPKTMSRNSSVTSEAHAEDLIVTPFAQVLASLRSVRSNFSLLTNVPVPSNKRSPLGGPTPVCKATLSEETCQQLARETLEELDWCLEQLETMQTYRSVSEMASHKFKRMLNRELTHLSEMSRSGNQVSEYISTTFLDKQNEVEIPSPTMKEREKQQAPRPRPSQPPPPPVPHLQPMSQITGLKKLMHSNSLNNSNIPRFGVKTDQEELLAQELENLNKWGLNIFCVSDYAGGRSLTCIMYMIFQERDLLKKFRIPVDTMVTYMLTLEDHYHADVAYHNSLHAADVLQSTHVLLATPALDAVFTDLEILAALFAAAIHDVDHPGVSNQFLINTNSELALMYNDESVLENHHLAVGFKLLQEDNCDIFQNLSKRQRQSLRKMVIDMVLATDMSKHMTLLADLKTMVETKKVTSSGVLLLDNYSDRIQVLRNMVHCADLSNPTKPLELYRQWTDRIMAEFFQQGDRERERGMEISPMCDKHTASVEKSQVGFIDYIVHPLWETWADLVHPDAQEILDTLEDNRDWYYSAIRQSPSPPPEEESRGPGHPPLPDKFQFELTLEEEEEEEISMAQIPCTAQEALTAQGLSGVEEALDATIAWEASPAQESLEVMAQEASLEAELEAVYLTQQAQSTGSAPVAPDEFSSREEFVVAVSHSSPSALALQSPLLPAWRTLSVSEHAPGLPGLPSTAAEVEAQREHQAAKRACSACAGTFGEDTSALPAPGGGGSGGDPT

O=C(c1ccccc1)c1cc(-c2cccc(I)c2)c2ncccc2c1
pIC50 [1]: 7.82

[N-]=[N+]=Nc1cc(-c2cccc(I)c2)c2ncccc2c1
pIC50 [1]: 7.55

COc1ccc(C2CC(=O)N(Cc3cc(I)cc(C4(C(F)(F)F)N=N4)c3)C2)cc1OC1CCCC1 (centres undefined)
pIC50 [1]: 7.46

[N-]=[N+]=Nc1ccc(I)c(-c2cc(Cc3ccncc3)cc3cccnc23)c1
pIC50 [1]: 8.48

O=[N+]([O-])c1cccc(-c2cc(Cc3ccncc3)cc3cccnc23)c1
pIC50 [1]: 10.15

[N-]=[N+]=Nc1cccc(-c2cc(I)cc3cccnc23)c1
pIC50 [1]: 8.57

O=c1c2c(ncn2Cc2ccccc2)c2cccnc2n1-c1ccccc1
pIC50 [1]: 9.22

[N-]=[N+]=Nc1cccc(-c2cc(Cc3ccncc3)cc3cccnc23)c1
pIC50 [1]: 9.70

O=c1c2c(ncn2Cc2cc(I)cc(C3(C(F)(F)F)N=N3)c2)c2cccnc2n1-c1ccccc1
pIC50 [1]: 6.60

[N-]=[N+]=Nc1cccc(-c2cc(Cn3cnc(I)c3)cc3cccnc23)c1
ED50 [2]: 0.3 mg/kg | pIC50 [3]: 5.70 | pIC50 [1]: 9.40

c1ccc(-c2cc(Cn3ccnc3)cc3cccnc23)cc1
pIC50 [1]: 8.05

COc1ccc([C@H](Cc2ccncc2)c2ccccc2)cc1OC1CCCC1 [CDP840]
pKi [1]: 8.40
